Assay results taken from ChEMBL document CHEMBL3421615, “Synthesis and identification of unprecedented selective inhibitors of CK1ε” (Eur J Med Chem, 2015).

Columns and labels:
WiDr = assay: Antiproliferative activity against human WiDr cells after 48 hrs incubation by SRB assay; assay type: functional
Procedure, shortened: (§1)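 Cells kept in RPMI 1640 with 5% heat-inactivated FCS and 2 mM L-glutamine at 37 °C, 5% CO2. Plated at 10 000 (HBL-100, HeLa, SW1573), 15 000 (T-47D) or 20 000 (WiDr) cells/well. Dosing began day 1, in triplicate, over 1–100 range. DMSO stocks at 400× final top concentration; vehicle control 0.25% DMSO. Exposure 48 h, then TCA fixation 60 min at 4 °C. SRB read-out at 492 nm, background-corrected; GI50 from dose–response.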

HeLa = assay: Antiproliferative activity against human HeLa cells after 48 hrs incubation by SRB assay; assay type: functional; procedure, shortened: as §1
[1] = Antiproliferative activity against human HBL100 cells after 48 hrs incubation by SRB assay; assay type: functional; details: HBL-100, 48 h; procedure, shortened: as §1
SW1573 = assay: Antiproliferative activity against human SW1573 cells after 48 hrs incubation by SRB assay; assay type: functional; details: SW1573, 48 h; procedure, shortened: as §1
T47D = assay: Antiproliferative activity against human T47D cells after 48 hrs incubation by SRB assay; assay type: functional; procedure, shortened: as §1
[2] = molecular target: Casein kinase II subunit alpha' (Homo sapiens) (UniProt P19784); assay: Inhibition of human Casein kinase 2 alpha prime polypeptide assessed as residual activity at 10 uM relative to control
Procedure, shortened: (§2)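 KINOMEscan active-site-directed competition binding run against a 456-kinase panel (scanMAX), each compound at a single 10 µM concentration. Binding reported as percent of control, with DMSO set to 100%Ctrl and a positive control set to 0%Ctrl. Hit cut-off is 35%Ctrl.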

[3] = molecular target: Casein kinase I isoform alpha (Homo sapiens) (UniProt P48729); assay: Inhibition of human Casein kinase 1 alpha 1 assessed as residual activity at 10 uM relative to control; procedure, shortened: as §2
[4] = molecular target: Casein kinase I isoform epsilon (Homo sapiens, UniProt P49674); assay: Inhibition of human Casein kinase 1 epsilon assessed as residual activity at 10 uM relative to control; procedure, shortened: as §2
[5] = molecular target: Casein kinase I isoform gamma-2 (Homo sapiens) (UniProt P78368); assay: Inhibition of human Casein kinase 1 gamma 2 assessed as residual activity at 10 uM relative to control; procedure, shortened: as §2
[6] = molecular target: Casein kinase I isoform gamma-3 (Homo sapiens) (UniProt Q9Y6M4); assay: Inhibition of human Casein kinase 1 gamma 3 assessed as residual activity at 10 uM relative to control; procedure, shortened: as §2
[7] = molecular target: Casein kinase II subunit alpha (Homo sapiens) (UniProt P68400); assay: Inhibition of human Casein kinase 2 alpha 1 polypeptide assessed as residual activity at 10 uM relative to control; procedure, shortened: as §2
[8] = molecular target: Casein kinase I isoform delta (Homo sapiens) (UniProt P48730); assay: Inhibition of human Casein kinase 1 delta assessed as residual activity at 10 uM relative to control; procedure, shortened: as §2
[9] = molecular target: T1, Casein kinase I isoform alpha-like (Homo sapiens) (UniProt Q8N752); assay: Inhibition of human Casein kinase 1 alpha 1-like assessed as residual activity at 10 uM relative to control; procedure, shortened: as §2
T1 sequence (whole entry): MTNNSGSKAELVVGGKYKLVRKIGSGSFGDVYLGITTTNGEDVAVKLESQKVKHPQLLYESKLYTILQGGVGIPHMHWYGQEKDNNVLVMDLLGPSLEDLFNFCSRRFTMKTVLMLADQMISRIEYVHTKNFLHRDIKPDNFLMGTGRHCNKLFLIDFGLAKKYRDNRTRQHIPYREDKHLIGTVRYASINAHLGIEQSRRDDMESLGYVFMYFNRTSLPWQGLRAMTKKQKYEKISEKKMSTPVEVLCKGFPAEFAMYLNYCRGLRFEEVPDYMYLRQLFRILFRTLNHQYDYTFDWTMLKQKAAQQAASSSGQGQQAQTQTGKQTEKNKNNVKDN

[10] = molecular target: Casein kinase I isoform gamma-1 (Homo sapiens) (UniProt Q9HCP0); assay: Inhibition of human Casein kinase 1 gamma 1 assessed as residual activity at 10 uM relative to control; procedure, shortened: as §2
Chain of Casein kinase I isoform gamma-1 (Homo sapiens) (Q9HCP0 whole entry, looked up, canonical isoform): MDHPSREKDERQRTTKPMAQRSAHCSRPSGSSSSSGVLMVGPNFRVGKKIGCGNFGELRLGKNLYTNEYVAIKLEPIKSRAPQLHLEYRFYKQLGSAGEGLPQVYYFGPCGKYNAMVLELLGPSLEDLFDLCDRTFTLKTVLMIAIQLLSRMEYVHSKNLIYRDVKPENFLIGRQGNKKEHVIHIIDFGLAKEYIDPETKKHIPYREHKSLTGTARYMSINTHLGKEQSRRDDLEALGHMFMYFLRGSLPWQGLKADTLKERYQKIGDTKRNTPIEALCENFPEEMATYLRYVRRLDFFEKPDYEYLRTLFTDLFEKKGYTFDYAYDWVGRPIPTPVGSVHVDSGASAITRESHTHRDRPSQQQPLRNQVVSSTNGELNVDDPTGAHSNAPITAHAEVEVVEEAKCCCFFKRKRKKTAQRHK

Chain of Casein kinase I isoform alpha (Homo sapiens) (P48729 2-337 limits assumed): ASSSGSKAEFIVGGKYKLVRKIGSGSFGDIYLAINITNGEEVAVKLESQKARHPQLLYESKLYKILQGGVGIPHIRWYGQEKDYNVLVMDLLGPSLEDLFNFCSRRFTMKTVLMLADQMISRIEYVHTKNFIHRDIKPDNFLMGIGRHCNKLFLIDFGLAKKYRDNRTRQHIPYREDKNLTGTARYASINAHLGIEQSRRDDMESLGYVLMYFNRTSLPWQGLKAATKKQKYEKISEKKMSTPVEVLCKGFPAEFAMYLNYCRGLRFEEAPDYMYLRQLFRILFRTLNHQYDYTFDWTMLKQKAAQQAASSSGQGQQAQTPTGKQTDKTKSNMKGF
Chain of Casein kinase II subunit alpha' (Homo sapiens) (P19784 whole entry, looked up): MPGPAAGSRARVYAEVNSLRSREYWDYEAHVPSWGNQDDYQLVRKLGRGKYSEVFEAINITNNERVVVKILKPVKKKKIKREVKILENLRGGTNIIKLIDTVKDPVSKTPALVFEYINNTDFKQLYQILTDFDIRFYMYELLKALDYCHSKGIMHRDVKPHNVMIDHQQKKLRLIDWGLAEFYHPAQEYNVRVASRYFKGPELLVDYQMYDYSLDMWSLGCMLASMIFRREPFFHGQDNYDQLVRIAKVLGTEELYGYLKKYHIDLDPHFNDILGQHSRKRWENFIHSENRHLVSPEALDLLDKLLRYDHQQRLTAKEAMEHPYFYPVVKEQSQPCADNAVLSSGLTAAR
Chain of Casein kinase I isoform epsilon (P49674 whole entry, looked up, canonical isoform): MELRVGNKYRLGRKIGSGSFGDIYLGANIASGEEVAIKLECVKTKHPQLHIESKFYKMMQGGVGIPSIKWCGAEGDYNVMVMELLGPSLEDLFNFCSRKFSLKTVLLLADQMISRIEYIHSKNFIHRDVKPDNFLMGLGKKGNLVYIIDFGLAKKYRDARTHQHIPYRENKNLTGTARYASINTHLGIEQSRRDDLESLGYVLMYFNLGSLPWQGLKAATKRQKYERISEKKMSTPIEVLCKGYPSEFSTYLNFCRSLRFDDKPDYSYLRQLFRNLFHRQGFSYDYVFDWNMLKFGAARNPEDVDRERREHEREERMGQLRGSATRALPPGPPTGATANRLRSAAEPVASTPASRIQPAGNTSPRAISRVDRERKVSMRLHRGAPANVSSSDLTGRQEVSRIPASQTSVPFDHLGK
Chain of Casein kinase I isoform gamma-3 (Homo sapiens) (Q9Y6M4 whole entry, looked up, canonical isoform): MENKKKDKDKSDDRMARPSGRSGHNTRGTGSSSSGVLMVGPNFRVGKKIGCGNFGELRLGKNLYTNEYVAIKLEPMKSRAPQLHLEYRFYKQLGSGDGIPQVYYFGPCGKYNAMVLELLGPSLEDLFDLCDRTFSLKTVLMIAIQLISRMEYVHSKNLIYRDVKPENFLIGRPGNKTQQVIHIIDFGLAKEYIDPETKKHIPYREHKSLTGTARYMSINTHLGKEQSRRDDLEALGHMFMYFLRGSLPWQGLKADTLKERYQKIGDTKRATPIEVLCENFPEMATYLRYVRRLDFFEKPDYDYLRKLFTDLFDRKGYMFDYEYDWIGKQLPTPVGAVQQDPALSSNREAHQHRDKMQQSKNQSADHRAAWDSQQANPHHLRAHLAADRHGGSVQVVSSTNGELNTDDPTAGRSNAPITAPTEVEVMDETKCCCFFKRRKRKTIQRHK
Chain of Casein kinase I isoform delta (Homo sapiens) (P48730 whole entry, looked up, canonical isoform): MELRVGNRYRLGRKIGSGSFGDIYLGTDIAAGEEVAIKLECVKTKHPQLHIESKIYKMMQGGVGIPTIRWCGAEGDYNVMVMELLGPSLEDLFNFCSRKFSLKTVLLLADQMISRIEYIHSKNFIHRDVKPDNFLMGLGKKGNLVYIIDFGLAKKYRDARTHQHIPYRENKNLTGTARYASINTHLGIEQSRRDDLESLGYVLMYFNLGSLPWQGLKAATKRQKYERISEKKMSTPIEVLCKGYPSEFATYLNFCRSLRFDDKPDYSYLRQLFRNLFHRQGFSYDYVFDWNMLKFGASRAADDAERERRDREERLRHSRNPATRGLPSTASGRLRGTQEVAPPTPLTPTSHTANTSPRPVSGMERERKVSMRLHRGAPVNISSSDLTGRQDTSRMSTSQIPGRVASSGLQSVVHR
Chain of Casein kinase I isoform gamma-2 (Homo sapiens) (P78368 whole entry, looked up, canonical isoform): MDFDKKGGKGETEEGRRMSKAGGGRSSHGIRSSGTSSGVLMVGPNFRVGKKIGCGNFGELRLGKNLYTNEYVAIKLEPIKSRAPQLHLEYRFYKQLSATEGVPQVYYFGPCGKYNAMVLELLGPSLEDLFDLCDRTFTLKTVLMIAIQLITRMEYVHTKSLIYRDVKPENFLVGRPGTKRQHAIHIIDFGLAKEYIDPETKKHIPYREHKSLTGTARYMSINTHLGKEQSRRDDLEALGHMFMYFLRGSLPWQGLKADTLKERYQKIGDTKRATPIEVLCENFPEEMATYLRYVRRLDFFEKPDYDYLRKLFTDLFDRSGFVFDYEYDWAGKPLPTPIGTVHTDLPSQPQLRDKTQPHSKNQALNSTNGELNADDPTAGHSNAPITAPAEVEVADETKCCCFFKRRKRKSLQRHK
Chain of Casein kinase II subunit alpha (Homo sapiens) (P68400 whole entry, looked up, canonical isoform): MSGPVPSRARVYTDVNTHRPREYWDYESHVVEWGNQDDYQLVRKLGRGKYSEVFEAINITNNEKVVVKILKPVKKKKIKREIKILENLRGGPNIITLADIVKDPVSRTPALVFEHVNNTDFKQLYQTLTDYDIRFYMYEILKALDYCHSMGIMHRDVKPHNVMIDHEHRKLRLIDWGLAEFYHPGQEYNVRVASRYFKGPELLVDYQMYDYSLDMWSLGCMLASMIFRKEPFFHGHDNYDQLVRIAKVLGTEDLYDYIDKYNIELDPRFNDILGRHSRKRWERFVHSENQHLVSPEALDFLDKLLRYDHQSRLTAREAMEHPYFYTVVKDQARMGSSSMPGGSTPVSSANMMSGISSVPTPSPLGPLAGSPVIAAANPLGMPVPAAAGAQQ

SMILES | GI50 (HeLa) | GI50 (SW1573) | GI50 (T47D) | Activity [2] | Activity [3] | Activity [4] | Activity [5] | Activity [6] | Activity [7] | Activity [8] | Activity [9] | Activity [10] | GI50 (WiDr) | GI50 [1]
CCCCCCCCCCCCCCC[C@@H](O)[C@@H](N)C(C)CC (single isomer, unassigned) | 20 µM | 3.4 µM | 17 µM |  |  |  |  |  |  |  |  |  | 13 µM | 2.4 µM
CCCCCCCCC[C@@H](O)[C@@H](N)CC(C)C | 21 µM | 14 µM | 11 µM |  |  |  |  |  |  |  |  |  | 5.9 µM | 14 µM
CCCCCCCCC[C@@H](O)[C@@H](N)C(C)CC (single isomer, unassigned) | 20 µM | 13 µM | 14 µM |  |  |  |  |  |  |  |  |  | 2.3 µM | 13 µM
CCCCCCCCC[C@@H](O)[C@@H](N)Cc1ccccc1 | 18 µM | 16 µM | 17 µM | 100% | 95% | 27% | 96% | 71% | 70% | 93% | 88% | 100% | 12 µM | 14 µM
CCCCCCCCCCCCCCC[C@@H](O)[C@@H](N)C(C)C | 21 µM | 7.2 µM | 18 µM |  |  |  |  |  |  |  |  |  | 20 µM | 4.9 µM
CCCCCCCCC[C@@H](O)[C@@H](N)C(C)C | 20 µM | 17 µM | 17 µM |  |  |  |  |  |  |  |  |  | 11 µM | 14 µM
CCCCCCCCC[C@@H](O)[C@@H](N)Cc1ccc(O)cc1 | 20 µM | 18 µM | 17 µM |  |  |  |  |  |  |  |  |  | 12 µM | 14 µM

The next lines start with results.

GI50 (HeLa) | GI50 (SW1573) | GI50 (T47D) | Activity [2] | Activity [3] | Activity [4] | Activity [5] | Activity [6] | Activity [7] | Activity [8] | Activity [9] | Activity [10] | SMILES | GI50 (WiDr) | GI50 [1]
2 µM | 3 µM | 15 µM |  |  |  |  |  |  |  |  |  | COc1cc([C@@H]2c3cc4c(cc3[C@@H](O[C@@H]3O[C@@H]5CO[C@@H](C)O[C@H]5[C@H](O)[C@H]3O)[C@H]3COC(=O)[C@H]23)OCO4)cc(OC)c1O [ETOPOSIDE] | 26 µM | 1.9 µM
19 µM | 17 µM | 19 µM | 100% | 100% | 43% | 87% | 82% | 71% | 90% | 100% | 100% | CCCCCCCCCCCCCCC[C@@H](O)[C@@H](N)[C@@H](C)O | 18 µM | 21 µM
15 µM | 4.5 µM | 22 µM |  |  |  |  |  |  |  |  |  | CCCCCCCCCCCCCCC[C@@H](O)[C@@H](N)CO [DIHYDROSPINGOSINE] | 19 µM | 25 µM
17 µM | 17 µM | 16 µM |  |  |  |  |  |  |  |  |  | CCCCCCCCC[C@@H](O)[C@@H](N)[C@@H](C)O | 14 µM | 13 µM
19 µM | 2.8 µM | 15 µM | 100% | 93% | 48% | 94% | 93% | 84% | 89% | 91% | 98% | CCCCCCCCCCCCCCC[C@@H](O)[C@@H](N)CC(C)C | 4.9 µM | 2.4 µM
2.6 µM | 1.3 µM | 0.9 µM | 98% | 100% | 60% | 100% | 100% | 87% | 100% | 100% | 98% | CCCCCCCCCCCCCCC[C@@H](O)[C@H](C)N | 0.7 µM | 2.3 µM
9.2 µM | 9.5 µM | 12 µM |  |  |  |  |  |  |  |  |  | CCCCCCCCC[C@@H](O)[C@H](C)N | 17 µM | 6.6 µM
1.3 µM | 2.1 µM | 1.8 µM |  |  |  |  |  |  |  |  |  | CCCCCCCCCCCCCCC[C@@H](O)[C@@H](N)Cc1ccccc1 | 2.3 µM | 2.9 µM
